These results are taken from PMC4836388 (ACS chemical biology, 2015).

For one assay, the system named is HIV-1BaL virions. In words: sulfhydryl reagent treat/wash viral infection assay. Type of assay: cell-based. To be noted: HOS cells.
The subject of assay [1] is HIV-1BaL pseudovirus. In words: single-round pseudoviral infection luciferase reporter assay. Type of assay: cell-based. To be noted: for inhibition of pseudotyped HIV-1BaL infection by sulfhydryl reagent: reagent not removed.
The test system of assay [2] is pseudotyped HIV-1BaL virus. In words: virolysis assay. Conditions: HIV-1BaL pseudotyped virions.
Assay [3] has as its system HIV-1BaL pseudovirus. In words: 2G12 mechanism of action infection assay. Conditions: ligand added after virus bound to cells at 4 °C. Type of assay: cell-based. Summed up:
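HIV-1BaL.01 Env pseudovirus (pNL4-3.Luc+ R− E− backbone, made in HEK-293T, iodixanol-gradient purified) bound to prechilled HOS.T4.R5 cells (preseeded 24 h, 8000/well) 4 h at 4 °C. Cells washed twice cold, then exposed to serially diluted test antibody for 30 min steps at 4 °C and 23 °C, then 24 h at 37 °C. Medium wash; lysis at 48 h; luciferase (1 mM D-luciferin). Enfuvirtide control wells; triplicate; infection relative to virus without inhibitor.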

Assay [4] has as its system pseudotyped HIV-1BaL virions. In words: protein inhibition of virolysis. To be noted: with 10 μM 1, 14 μM 2 or 50 μM 8 (EC80).

“Also recorded” adds a separate entry of the source.

As to `O[C@@H](CS)[C@@H](O)CS` (racemic) [DTT, dithiothreitol], the “virus infectivity after reagent treatment and removal” value in the assay with HIV-1BaL virions was “did not cause significant dose-dependent reduction”. Also, in the assay on HIV-1BaL pseudovirus [1], the “inhibition of pseudotyped HIV-1BaL infection by sulfhydryl reagent” value (shortened to “inhibition … by sulfhydryl reagent”) is reported as “inhibit”.

As to `CC[C@H](C)[C@H](NC(=O)[C@@H](N)CCCNC(=N)N)C(=O)N[C@@H](CC(N)=O)C(=O)N[C@@H](CC(N)=O)C(=O)N[C@H](C(=O)N1C[C@@H](n2cc([C]34[CH]5[CH]6[CH]7[CH]3[Fe]6754389%10[CH]4[CH]3[CH]8[CH]9[CH]4%10)nn2)C[C@H]1C(=O)N[C@@H](Cc1c[nH]c2ccccc12)C(=O)N[C@@H](CO)C(=O)N[C@@H](CCC(=O)O)C(=O)N[C@@H](C)C(=O)N[C@@H](CCSC)C(=O)N[C@@H](CCSC)C(=O)NCCC(=O)N[C@@H](CCC(N)=O)C(=O)NCCC(=O)N[C@@H](CSC1CC(=O)N(CCC(=O)NCCCOCCOCCOCCCNC(=O)CCN2C(=O)CC(SC[C@H](NC(=O)CCNC(=O)[C@H](CCC(N)=O)NC(=O)CCNC(=O)[C@H](CCSC)NC(=O)[C@H](CCSC)NC(=O)[C@H](C)NC(=O)[C@H](CCC(=O)O)NC(=O)[C@H](CO)NC(=O)[C@H](Cc3c[nH]c4ccccc34)NC(=O)[C@@H]3C[C@H](n4cc([C]56[CH]7[CH]8[CH]9[CH]5[Fe]89765%10%11%12[CH]6[CH]5[CH]%10[CH]%11[CH]6%12)nn4)CN3C(=O)[C@@H](NC(=O)[C@H](CC(N)=O)NC(=O)[C@H](CC(N)=O)NC(=O)[C@@H](NC(=O)[C@@H](N)CCCNC(=N)N)[C@@H](C)CC)[C@@H](C)CC)C(N)=O)C2=O)C1=O)C(N)=O)[C@@H](C)CC` (stereo partly drawn) [1a], the “inhibition of HIV-1 infection (in words)” value in the assay on HIV-1BaL pseudovirus [1] (HIV-1BaL pseudotyped virions) is listed as “powerful inhibitor of HIV-1 infection, comparable to 1”. In assay [2], the “p24 release (in words)” value is recorded as “did not induce p24 release”.

On to `O=C(O)CCP(CCC(=O)O)CCC(=O)O` [TCEP, tris(2-carboxyethyl)phosphine], for which the “virus infectivity after reagent treatment and removal” value with HIV-1BaL virions is on record as “did not cause significant dose-dependent reduction”. The “inhibition … by sulfhydryl reagent” value in the assay with HIV-1BaL pseudovirus [1] is “inhibit”.

`NC(=O)CI` [IAAm, iodoacetamide]: the “inhibition … by sulfhydryl reagent” value in the assay on HIV-1BaL pseudovirus [1] is “inhibit”.

With enfuvirtide [T20], the “infection with six-helix bundle formation delayed by low temperature” value in the assay with HIV-1BaL pseudovirus [3] is “blocked infection”.

B1: cyanovirin-N: lectin that binds high-mannose glycans in the gp120 outer domain (protein, UniProt P81180 1-101, looked up)
Cyanovirin-N: LGKFSQTCYNSAIQGSVLTSTCERTNGGYNTSSIDLNSVIENVDGSLKWQPSNFIETCRNTQLAGSSELAAECKTRAQQFVSTKINLDDHIANIDGTLKYE
On to B1, for which the “inhibition of PTT-induced p24 release by protein ligand” value in assay [4] is reported as “did not inhibit p24 release; also recorded: no inhibition of p24 release”.
